According to ChEMBL document CHEMBL1124284, “Design of novel inhibitors of aminopeptidases. Synthesis of peptide-derived diamino thiols and sulfur replacement analogues of bestatin” (J Med Chem, 1988):

Test: Inhibition of partially purified soluble aminopeptidase from rat brain
Conditions: read-out: I50
Method in brief: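 Enzyme from whole fresh Sprague-Dawley rat brain: homogenized in ice-cold 50 mM Tris-HCl pH 7.4 with 1 mM DTT and 0.01 mM ZnCl2, soluble supernatant taken after 80000g spin, 40–70% ammonium sulfate cut, dialyzed. About 30 μg protein started the reaction with leucine p-nitroanilide (final 100 μM), up to 1 h at 37 °C or room temperature. Released p-nitroaniline read at 550 nm.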

SMILES | IC50 [µM]
CC(C)C[C@@H](NC(=O)[C@H](Cc1ccccc1)NCC(O)[C@@H](N)Cc1ccccc1)C(=O)O (stereo partly drawn) | 0.58
N[C@H](CS)Cc1ccccc1 | 0.039
CC(C)C[C@H](NCC(S)[C@@H](N)Cc1ccccc1)C(N)=O (stereo partly drawn) | 0.033
N[C@@H](CS)Cc1ccccc1 | 6.9
CC(C)CCNCC(S)[C@@H](N)Cc1ccccc1 (stereo in doubt; 53) | 0.3
CC(C)CCNCC(S)[C@@H](N)Cc1ccccc1 (stereo in doubt; 54) | 0.02
CC(C)CCNCC(S)[C@H](N)Cc1ccccc1 (stereo in doubt; 58) | 0.6
CC(C)CCNCC(S)[C@H](N)CC(C)C (stereo in doubt; 59) | 7.5
CC(C)C[C@H](NCC(S)[C@@H](N)Cc1ccccc1)C(=O)O (stereo in doubt; 71) | 0.22
CC(C)C[C@H](NC(=O)C(S)[C@H](N)Cc1ccccc1)C(=O)O (stereo in doubt; 78) | 10

Further molecules by falling IC50, results first:

IC50 [µM] | SMILES
240 | CC(C)C[C@@H](NC(=O)[C@H](Cc1ccccc1)NCCS)C(=O)O
4.4 | CC(C)C[C@H](NCC(S)[C@@H](N)Cc1ccccc1)C(=O)O (stereo in doubt; 70)
3.1 | CC(C)CCNCC(S)[C@H](N)Cc1ccccc1 (stereo in doubt; 57)
2.5 | CC(C)CCNCC(S)[C@H](N)CC(C)C (stereo in doubt; 60)
1.6 | CC(C)C[C@H](NC(=O)C(S)[C@@H](N)Cc1ccccc1)C(=O)O (stereo partly drawn)
0.22 | CC(C)C[C@H](NC(=O)C(S)[C@H](N)Cc1ccccc1)C(=O)O (stereo in doubt; 79)
0.17 | CC(C)C[C@H](NC(=O)[C@@H](O)[C@H](N)Cc1ccccc1)C(=O)O [UBENIMEX]
0.081 | CC(C)CCNCC(S)[C@@H](N)CC(C)C (stereo in doubt; 55)
0.034 | CC(C)C[C@H](NCC(S)[C@@H](N)CC(C)C)C(N)=O (stereo partly drawn)
0.029 | CC(C)CCNCC(S)[C@@H](N)CC(C)C (stereo in doubt; 56)
0.01 | CC(C)C[C@H](N)CS
0.004 | CC(C)C[C@@H](NC(=O)[C@H](Cc1ccccc1)NCC(S)[C@@H](N)CC(C)C)C(=O)O (stereo partly drawn)
0.001 | CC(C)C[C@@H](NC(=O)[C@H](Cc1ccccc1)NCC(S)[C@@H](N)Cc1ccccc1)C(=O)O (stereo partly drawn)
